Columns and labels:
[1] = molecular target: AMPK alpha2/beta1/gamma1 (Homo sapiens, UniProt P54619+P54646+Q9Y478); experiment: Inhibition of AMPK_A2/B1/G1 (unknown origin); assay type: protein-complex assay
[2] = molecular target: Calcium/calmodulin-dependent protein kinase type 1 (Homo sapiens, UniProt Q14012); experiment: Inhibition of CAMK1 (unknown origin)
[3] = molecular target: Eukaryotic elongation factor 2 kinase (Homo sapiens, UniProt O00418); experiment: Inhibition of EEF2K (unknown origin)
Eukaryotic elongation factor 2 kinase, sequence (O00418 whole entry): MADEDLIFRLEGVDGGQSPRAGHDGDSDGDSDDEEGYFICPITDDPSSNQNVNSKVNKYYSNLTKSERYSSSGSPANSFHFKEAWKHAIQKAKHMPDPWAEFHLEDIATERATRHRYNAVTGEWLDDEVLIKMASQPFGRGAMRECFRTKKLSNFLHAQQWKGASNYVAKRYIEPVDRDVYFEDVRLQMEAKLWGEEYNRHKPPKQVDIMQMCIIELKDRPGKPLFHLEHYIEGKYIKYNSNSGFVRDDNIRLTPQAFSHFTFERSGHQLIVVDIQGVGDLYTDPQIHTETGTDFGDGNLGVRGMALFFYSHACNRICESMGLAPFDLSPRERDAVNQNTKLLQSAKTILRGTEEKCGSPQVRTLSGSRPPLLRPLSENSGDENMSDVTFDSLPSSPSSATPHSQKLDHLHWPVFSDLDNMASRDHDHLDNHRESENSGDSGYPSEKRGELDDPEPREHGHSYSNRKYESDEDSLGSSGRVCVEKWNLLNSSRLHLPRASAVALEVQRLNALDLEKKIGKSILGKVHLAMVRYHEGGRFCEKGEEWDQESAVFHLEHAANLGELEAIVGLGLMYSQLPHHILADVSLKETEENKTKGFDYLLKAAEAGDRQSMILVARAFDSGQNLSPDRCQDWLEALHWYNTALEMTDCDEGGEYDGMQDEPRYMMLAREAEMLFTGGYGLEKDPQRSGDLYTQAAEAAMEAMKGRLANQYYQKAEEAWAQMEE

[4] = molecular target: Ephrin type-B receptor 4 (Homo sapiens, UniProt P54760); experiment: Inhibition of EPHB4 (unknown origin)
[5] = molecular target: Glycogen synthase kinase-3 beta (Homo sapiens, UniProt P49841); experiment: Inhibition of GSK3B (unknown origin)
[6] = molecular target: Serine/threonine-protein kinase MARK2 (Homo sapiens, UniProt Q7KZI7); experiment: Inhibition of MARK2 (unknown origin)
Serine/threonine-protein kinase MARK2, sequence (Q7KZI7 whole entry): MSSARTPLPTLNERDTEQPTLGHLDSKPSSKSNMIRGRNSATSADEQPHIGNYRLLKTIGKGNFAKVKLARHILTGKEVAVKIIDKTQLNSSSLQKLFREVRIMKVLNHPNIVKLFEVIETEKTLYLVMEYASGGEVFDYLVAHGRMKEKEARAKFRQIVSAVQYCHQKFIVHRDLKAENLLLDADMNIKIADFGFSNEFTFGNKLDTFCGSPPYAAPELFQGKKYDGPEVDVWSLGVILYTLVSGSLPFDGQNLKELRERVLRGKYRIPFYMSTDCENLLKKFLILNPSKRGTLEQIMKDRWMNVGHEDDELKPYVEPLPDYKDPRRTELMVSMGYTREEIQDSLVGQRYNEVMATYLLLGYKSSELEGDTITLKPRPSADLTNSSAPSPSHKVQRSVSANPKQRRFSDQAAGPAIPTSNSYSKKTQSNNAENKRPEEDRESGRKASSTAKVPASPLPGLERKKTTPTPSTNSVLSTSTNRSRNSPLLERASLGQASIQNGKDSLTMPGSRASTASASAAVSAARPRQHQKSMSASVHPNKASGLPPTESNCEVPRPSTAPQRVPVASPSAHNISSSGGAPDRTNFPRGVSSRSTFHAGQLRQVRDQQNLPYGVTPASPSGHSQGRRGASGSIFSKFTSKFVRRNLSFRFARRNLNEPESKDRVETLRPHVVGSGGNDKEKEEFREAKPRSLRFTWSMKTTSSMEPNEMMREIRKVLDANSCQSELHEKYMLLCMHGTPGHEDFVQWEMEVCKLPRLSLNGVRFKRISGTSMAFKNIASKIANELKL

[7] = molecular target: MAP/microtubule affinity-regulating kinase 4 (Homo sapiens, UniProt Q96L34); experiment: Inhibition of MARK4 (unknown origin)
MAP/microtubule affinity-regulating kinase 4, sequence (Q96L34 whole entry): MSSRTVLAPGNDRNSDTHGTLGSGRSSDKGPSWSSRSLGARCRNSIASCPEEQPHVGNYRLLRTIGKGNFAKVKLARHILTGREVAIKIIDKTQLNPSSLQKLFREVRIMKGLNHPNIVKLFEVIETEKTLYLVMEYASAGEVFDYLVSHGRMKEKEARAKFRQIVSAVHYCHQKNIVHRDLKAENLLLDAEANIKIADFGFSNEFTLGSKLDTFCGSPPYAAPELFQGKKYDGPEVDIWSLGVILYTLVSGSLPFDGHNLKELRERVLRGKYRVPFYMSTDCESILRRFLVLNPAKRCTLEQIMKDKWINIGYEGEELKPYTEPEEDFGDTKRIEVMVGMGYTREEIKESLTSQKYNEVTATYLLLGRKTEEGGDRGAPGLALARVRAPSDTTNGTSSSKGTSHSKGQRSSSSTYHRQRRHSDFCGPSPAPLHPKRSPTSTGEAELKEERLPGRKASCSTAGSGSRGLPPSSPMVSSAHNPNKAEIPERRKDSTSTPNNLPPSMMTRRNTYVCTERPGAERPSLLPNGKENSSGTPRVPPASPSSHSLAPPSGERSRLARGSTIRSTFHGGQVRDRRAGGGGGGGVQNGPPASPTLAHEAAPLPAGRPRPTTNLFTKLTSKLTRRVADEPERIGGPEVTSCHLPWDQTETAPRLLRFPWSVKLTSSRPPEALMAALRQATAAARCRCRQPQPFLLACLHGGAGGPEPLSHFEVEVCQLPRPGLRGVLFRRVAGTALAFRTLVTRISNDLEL

[8] = molecular target: Tyrosine-protein kinase Mer (Homo sapiens, UniProt Q12866); experiment: Inhibition of MERTK (unknown origin)
[9] = molecular target: BDNF/NT-3 growth factors receptor (Homo sapiens, UniProt Q16620); experiment: Inhibition of NTRK2 (unknown origin)
BDNF/NT-3 growth factors receptor, sequence (Q16620 whole entry): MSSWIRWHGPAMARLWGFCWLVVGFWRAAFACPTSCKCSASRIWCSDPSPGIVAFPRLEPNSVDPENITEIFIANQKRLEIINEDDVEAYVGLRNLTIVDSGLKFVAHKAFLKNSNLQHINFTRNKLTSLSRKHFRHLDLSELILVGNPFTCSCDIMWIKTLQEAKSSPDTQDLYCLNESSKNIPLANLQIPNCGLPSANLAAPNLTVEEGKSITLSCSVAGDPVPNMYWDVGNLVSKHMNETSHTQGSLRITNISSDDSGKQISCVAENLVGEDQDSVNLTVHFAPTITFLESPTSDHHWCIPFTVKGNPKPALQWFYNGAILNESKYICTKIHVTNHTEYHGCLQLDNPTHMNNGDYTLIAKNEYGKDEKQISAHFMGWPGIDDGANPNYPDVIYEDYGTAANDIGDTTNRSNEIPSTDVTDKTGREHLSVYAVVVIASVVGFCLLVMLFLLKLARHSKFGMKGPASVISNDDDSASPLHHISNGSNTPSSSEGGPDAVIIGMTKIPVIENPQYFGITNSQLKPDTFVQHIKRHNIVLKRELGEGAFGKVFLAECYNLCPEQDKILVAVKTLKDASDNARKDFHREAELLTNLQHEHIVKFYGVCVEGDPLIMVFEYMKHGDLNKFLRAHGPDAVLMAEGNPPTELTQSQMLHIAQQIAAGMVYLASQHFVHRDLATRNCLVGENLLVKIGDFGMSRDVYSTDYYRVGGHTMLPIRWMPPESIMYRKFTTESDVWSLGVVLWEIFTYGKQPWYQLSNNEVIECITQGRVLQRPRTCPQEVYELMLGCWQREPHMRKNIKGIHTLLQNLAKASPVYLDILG

[10] = molecular target: cAMP-dependent protein kinase catalytic subunit alpha (Homo sapiens, UniProt P17612); experiment: Inhibition of PRKACA (unknown origin)
[11] = molecular target: Ribosomal protein S6 kinase alpha-2 (Homo sapiens, UniProt Q15349); experiment: Inhibition of RPS6KA2 (unknown origin)
[12] = molecular target: SRSF protein kinase 2 (Homo sapiens, UniProt P78362); experiment: Inhibition of SRPK2 (unknown origin)
SRSF protein kinase 2, sequence (P78362 whole entry): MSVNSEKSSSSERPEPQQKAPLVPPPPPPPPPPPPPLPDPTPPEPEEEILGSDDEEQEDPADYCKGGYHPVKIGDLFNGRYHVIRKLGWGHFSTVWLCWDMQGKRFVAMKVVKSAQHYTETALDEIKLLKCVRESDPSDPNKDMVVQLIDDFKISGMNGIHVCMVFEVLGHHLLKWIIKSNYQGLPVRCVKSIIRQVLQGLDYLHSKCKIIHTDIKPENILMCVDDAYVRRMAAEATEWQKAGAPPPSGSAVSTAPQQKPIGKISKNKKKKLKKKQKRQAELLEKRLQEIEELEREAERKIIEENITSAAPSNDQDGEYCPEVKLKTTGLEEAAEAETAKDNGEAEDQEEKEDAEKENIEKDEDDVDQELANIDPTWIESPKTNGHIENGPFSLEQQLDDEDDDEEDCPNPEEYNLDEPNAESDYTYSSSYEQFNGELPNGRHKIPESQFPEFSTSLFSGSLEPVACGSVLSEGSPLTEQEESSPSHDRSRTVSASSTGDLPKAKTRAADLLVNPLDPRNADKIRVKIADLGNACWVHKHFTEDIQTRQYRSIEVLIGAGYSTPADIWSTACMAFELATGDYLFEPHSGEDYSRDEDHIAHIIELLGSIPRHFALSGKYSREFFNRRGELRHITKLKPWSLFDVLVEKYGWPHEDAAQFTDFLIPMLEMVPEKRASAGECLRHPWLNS

[13] = Oral bioavailability in dog at 45 mg/kg administered as single via gavage; assay type: ADME, organism-based, Canis lupus familiaris; settings: in vivo
[14] = Drug concentration in 5XFAD mouse brain at 1200 ppm administered as rodent chow for 180 days; assay type: ADME, tissue-based; settings: route po, time 180 day, read-out: Ct
[15] = test system: Mus musculus; experiment: Antialzheimer activity in 5XFAD mouse assessed as number of open arm entries at 1200 ppm administered as rodent chow for 10 to 24 weeks by Elevated plus maze test (reference value: 10 to 33); assay type: functional; settings: route po, time 10-24 weeks
[16] = test system: Mus musculus; experiment: Antialzheimer activity in 5XFAD mouse assessed as number of Thio-S positive plaques per FOV in somatosensory cortex at 1200 ppm administered as rodent chow starting from 1.5 months and measured after 7 months by Thio-S staining based confocal microscopic analysis (reference value: 22 to 106); assay type: functional; settings: route po, time 5.5 months, 4015 h
[17] = test system: Mus musculus; experiment: Antialzheimer activity in 5XFAD mouse assessed as amyloidbeta40 level in detergent soluble cortex fraction measured per microgram protein at 1200 ppm administered as rodent chow starting from 1.5 months and measured after 4 months by ELISA (reference value: 0 to 0.089 pg); assay type: functional; settings: route po, time 2.5 months, 1825 h
Method in brief: (§1)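 PLX5622 at 1200 ppm in chow given to 5xFAD mice from 1.5 months to 4 or 7 months of age; cortex and thalamus homogenized in TPER (detergent-soluble), pellets re-homogenized in 70% formic acid and spun 100,000 g, 1 h, 4 °C (insoluble); protein by Bradford/Lowry; Aβ species measured by Meso Scale electrochemiluminescence immunoassay, normalized to protein; n = 7–8 per group at 7 months.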

[18] = test system: Mus musculus; experiment: Antialzheimer activity in 5XFAD mouse assessed as amyloidbeta40 level in detergent insoluble thalamus fraction measured per microgram protein at 1200 ppm administered as rodent chow starting from 1.5 months and measured after 7 months by ELISA (reference value: 57.876 to 502395 pg); assay type: functional; settings: route po, time 5.5 months, 4015 h; method in brief: as §1
[19] = test system: Mus musculus; experiment: Antialzheimer activity in 5XFAD mouse assessed as iron reactivity by measuring hemosiderin intensity of prussian blue staining in thalamus at 1200 ppm administered as rodent chow starting from 1.5 months and measured after 7 months by confocal microscopic analysis (reference value: 0.39 to 3.131 a.u.); assay type: functional; settings: route po, time 5.5 months, 4015 h
Method in brief: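 Wild-type or 5xFAD mice fed PLX5622 (1200 ppm) in AIN-76A chow from 1.5 months of age, examined in 4- and 7-month-old cohorts. Brain sections stained with a Prussian blue kit per kit instructions to detect iron deposits (microbleeds).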

[20] = test system: Mus musculus; experiment: Effect on APP processing pathway in 5XFAD mouse assessed as C99 protein signal intensity in cortex at 1200 ppm administered as rodent starting from 1.5 months and measured after 7 months (reference value: 49.412 to 179.884 %); assay type: functional; settings: route po, time 5.5 months, 4015 h
[21] = Effect on Csf1r RPKM gene expression in wild type mouse cortex at 1200 ppm administered as rodent chow starting from 1.5 months and measured after 7 months by RNA-Seq analysis (reference value: 18.302 to 19.220 RPKM); assay type: functional; settings: route po, time 5.5 months, 4015 h
[22] = Effect on ccl6 gene expression in wild type mouse thalamus at 1200 ppm administered as rodent chow starting from 1.5 months and measured after 7 months by RNA-Seq analysis (reference value: 0.647 to 1.238 RPKM); assay type: functional; settings: route po, time 5.5 months, 4015 h
[23] = Effect on Zfp286 gene expression in wildtype mouse hippocampus assessed as percent change in Reads Per kilo base per Million mapped reads at 1200 ppm administered as rodent chow starting from 1.5 months and measured after 7 months by RNA-Seq analysis (reference value: 85.126 to 114.292 %); assay type: functional; settings: route po, time 5.5 months, 4015 h
[24] = Effect on Nrg3 gene expression in wildtype mouse hippocampus assessed as percent change in Reads Per kilo base per Million mapped reads at 1200 ppm administered as rodent chow starting from 1.5 months and measured after 7 months by RNA-Seq analysis (reference value: 84.058 to 111.732 %); assay type: functional; settings: route po, time 5.5 months, 4015 h
[25] = Effect on Nos1ap gene expression in wildtype mouse hippocampus assessed as percent change in Reads Per kilo base per Million mapped reads at 1200 ppm administered as rodent chow starting from 1.5 months and measured after 7 months by RNA-Seq analysis (reference value: 90.677 to 108.278 %); assay type: functional; settings: route po, time 5.5 months, 4015 h
[26] = Prevention of Scn1b gene downregulation in 5XFAD mouse hippocampus assessed as percent change in Reads Per kilo base per Million mapped reads at 1200 ppm administered as rodent chow starting from 1.5 months and measured after 7 months by RNA-Seq analysis (reference value: 53.15 to 80.717 %); assay type: functional; settings: route po, time 5.5 months, 4015 h
[27] = Prevention of Nrg3 gene downregulation in 5XFAD mouse hippocampus assessed as percent change in Reads Per kilo base per Million mapped reads at 1200 ppm administered as rodent chow starting from 1.5 months and measured after 7 months by RNA-Seq analysis (reference value: 52.623 to 75.016 %); assay type: functional; settings: route po, time 5.5 months, 4015 h
[28] = Prevention of Gls gene downregulation in 5XFAD mouse hippocampus assessed as percent change in Reads Per kilo base per Million mapped reads at 1200 ppm administered as rodent chow starting from 1.5 months and measured after 7 months by RNA-Seq analysis (reference value: 58.522 to 73.849 %); assay type: functional; settings: route po, time 5.5 months, 4015 h
[29] = Prevention of Dync1i1 gene downregulation in 5XFAD mouse hippocampus assessed as percent change in Reads Per kilo base per Million mapped reads at 1200 ppm administered as rodent chow starting from 1.5 months and measured after 7 months by RNA-Seq analysis (reference value: 65.184 to 88.242 %); assay type: functional; settings: route po, time 5.5 months, 4015 h

AMPK alpha2/beta1/gamma1, sequence (P54646 whole entry): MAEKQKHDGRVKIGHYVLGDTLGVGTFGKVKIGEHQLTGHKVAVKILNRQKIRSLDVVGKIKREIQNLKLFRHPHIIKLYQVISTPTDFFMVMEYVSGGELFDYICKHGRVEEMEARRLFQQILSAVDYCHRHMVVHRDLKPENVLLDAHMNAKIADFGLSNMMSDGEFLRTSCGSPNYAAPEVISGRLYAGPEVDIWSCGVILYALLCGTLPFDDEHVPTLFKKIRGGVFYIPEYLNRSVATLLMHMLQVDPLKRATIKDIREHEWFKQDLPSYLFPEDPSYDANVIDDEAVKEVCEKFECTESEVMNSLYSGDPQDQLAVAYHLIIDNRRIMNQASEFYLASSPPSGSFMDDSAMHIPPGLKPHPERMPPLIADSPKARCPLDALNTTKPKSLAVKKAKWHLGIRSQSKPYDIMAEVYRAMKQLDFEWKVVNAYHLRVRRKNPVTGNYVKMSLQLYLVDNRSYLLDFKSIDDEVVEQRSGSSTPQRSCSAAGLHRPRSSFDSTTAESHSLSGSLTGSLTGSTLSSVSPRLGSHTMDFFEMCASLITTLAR
AMPK alpha2/beta1/gamma1, sequence (P54619 whole entry): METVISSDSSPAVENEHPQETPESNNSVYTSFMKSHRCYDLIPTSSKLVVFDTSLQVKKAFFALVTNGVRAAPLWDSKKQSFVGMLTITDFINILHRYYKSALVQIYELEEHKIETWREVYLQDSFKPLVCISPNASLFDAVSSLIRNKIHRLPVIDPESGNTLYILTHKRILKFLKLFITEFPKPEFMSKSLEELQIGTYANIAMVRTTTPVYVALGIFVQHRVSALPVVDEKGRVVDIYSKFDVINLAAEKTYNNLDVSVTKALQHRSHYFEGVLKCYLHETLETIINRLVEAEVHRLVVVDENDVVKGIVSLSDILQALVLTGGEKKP
AMPK alpha2/beta1/gamma1, sequence (Q9Y478 whole entry): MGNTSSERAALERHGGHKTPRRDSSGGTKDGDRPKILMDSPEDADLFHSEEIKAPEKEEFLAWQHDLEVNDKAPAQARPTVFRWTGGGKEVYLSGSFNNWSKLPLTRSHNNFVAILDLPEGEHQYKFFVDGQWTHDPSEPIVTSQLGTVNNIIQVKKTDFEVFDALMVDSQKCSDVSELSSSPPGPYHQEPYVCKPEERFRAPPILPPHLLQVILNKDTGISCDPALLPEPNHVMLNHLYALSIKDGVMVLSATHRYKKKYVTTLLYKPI

Work on `COc1ncc(F)cc1CNc1ccc(Cc2c[nH]c3ncc(C)cc23)c(F)n1` [PLX-5622] yielded an IC50 [1] of over 1 µM, an IC50 [2] of over 1 µM and an IC50 [3] of over 1 µM. It also gave an IC50 [4] of over 1 µM, an IC50 [5] of over 1 µM and an IC50 [6] of over 1 µM. It also gave an IC50 [7] of over 1 µM, an IC50 [8] of over 1 µM and an IC50 [9] of over 1 µM. It also gave an IC50 [10] of over 1 µM, an IC50 [11] of over 1 µM and an IC50 [12] of over 1 µM. For the same compound, the bioavailability [13] was 34%, the concentration at 4320 h [14] was 2.39 µg/mL and the Activity [15] was 15. The Activity [16] was 2, the Activity [17] was 0 pg and the Activity [18] was 100.854 pg. The Flu intensity [19] was 0.1 a.u, the Activity [20] was 75.956% and the Activity [21] was 0.073 RPKM. The Activity [22] was 0 RPKM, the Activity [23] was 76.544% and the Activity [24] was 59.872%. For the same compound, the Activity [25] was 78.494%, the Activity [26] was 84.37% and the Activity [27] was 86.32%. It also gave an Activity [28] of 77.958% and an Activity [29] of 89.818%.
